Assay results taken from ChEMBL document CHEMBL1212891, “Effect of [6]-shogaol on cytosolic Ca2+ levels and proliferation in human oral cancer cells (OC2)” (J Nat Prod, 2010).
Active and inactive are the calls of the source. The calls are words filed in the database; no cut-off is given here.

What was measured:
[1] = test system: OC2; assay: Activation of phospholipase A2/C in human OC2 cells assessed as increase in intracellular calcium level at 1 uM; format: cell-based
How it was run: (§1)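 OC2 cells trypsinized (10^6/mL), recovered 1 h in culture medium, loaded with 2 µM fura-2/AM for 30 min at 25 °C, washed and resuspended in Ca2+-containing buffer pH 7.4 (NaCl 140, KCl 5, MgCl2 1, CaCl2 2, HEPES 5, glucose 5 mM). 0.5 million cells/mL stirred at 25 °C. Ratio of 340/380 nm excitation read at 510 nm emission every 1 s. Calibrated with Triton X-100 and EGTA, Kd 155 nM.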

[2] = (§2) Cytotoxicity in human OC2 cells assessed as decrease in cell viability after 24 hrs by crystal violate assay; format: functional, cell-based; details: OC2, 24 h
How it was run: (§3)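 OC2 cells in RPMI with 10% heat-inactivated FCS at 37 °C, 5% CO2. Plated at 1 × 10^4 per well and grown overnight. At about 70% confluence, medium replaced with compound at 0-100 µM from a DMSO stock (final DMSO <0.5%, DMSO as control) for 24 h. Cell number by crystal violet elution, expressed as percent of control. n=5.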

[3] = test system: OC2; assay: Activation of phospholipase A2/C in human OC2 cells assessed as increase in intracellular calcium level at 100 uM in presence of protein kinase C activator PMA
[4] = test system: OC2; assay: Activation of phospholipase A2/C in human OC2 cells assessed as decrease in intracellular calcium release at 100 uM in presence of Calcium entry blocker La3+; format: cell-based; how it was run: as §1
[5] = test system: OC2; assay: Activation of phospholipase A2/C in human OC2 cells assessed as increase in intracellular calcium level at 100 uM in presence of PKC inhibitor GF109203X; format: cell-based; how it was run: as §1
[6] = test system: OC2; assay: Activation of phospholipase A2/C in human OC2 cells assessed as increase in intracellular calcium level at 0.1 uM; format: cell-based; how it was run: as §1
[7] = test system: OC2; assay: Activation of calcium channel in human OC2 cells assessed as increase in intracellular calcium […] in presence of La3+; format: cell-based; how it was run: as §1
[8] = test system: OC2; assay: as §2; format: functional, cell-based; how it was run: as §3
[9] = test system: OC2; assay: Activation of phospholipase A2/C in human OC2 cells assessed as increase in intracellular calcium level at 100 uM pretreated with phospholipase C inhibitor […] and ATP; format: cell-based
[10] = test system: OC2; assay: Activation of phospholipase A2/C in human OC2 cells assessed as increase in intracellular calcium level at 100 uM in presence of PKA inhibitor H89; format: cell-based; how it was run: as §1
[11] = test system: OC2; assay: Activation of phospholipase A2/C in human OC2 cells assessed as increase in intracellular calcium level at 100 uM in presence of thapsigargin; format: cell-based
[12] = test system: OC2; assay: Activation of phospholipase A2/C in human OC2 cells assessed as increase in intracellular calcium level in presence of phospholipase-A2 inhibitor aristolochc acid; format: cell-based; how it was run: as §1
[13] = test system: OC2; assay: Activation of phospholipase A2/C in human OC2 cells assessed as increase in intracellular calcium level at 100 uM; format: cell-based; how it was run: as §1

COC(=O)C1=C(C)NC(C)=C(C(=O)OC)C1c1ccccc1[N+](=O)[O-]
Activity [1]: inactive

COC(=O)C1=C(C)NC(C)=C(C(=O)OCCN(C)Cc2ccccc2)C1c1cccc([N+](=O)[O-])c1 (configuration not stated)
Activity [1]: inactive

COc1ccc(CCN(C)CCCC(C#N)(c2ccc(OC)c(OC)c2)C(C)C)cc1OC (configuration not stated)
Activity [1]: inactive

COc1ccc([C@@H]2Sc3ccccc3N(CCN(C)C)C(=O)[C@@H]2OC(C)=O)cc1
Activity [1]: inactive

CCCCC[C@H](O)CC(=O)CCc1ccc(O)c(OC)c1 [GINGEROL]
IC50 [2]: 74.2 µM

CCCCC/C=C/C(=O)CCc1ccc(O)c(OC)c1 [SHOGAOL]
Activity [3]: Active | Activity [4]: inactive | Activity [5]: Active | Activity [6]: inactive | Activity [7]: inactive | Activity [8]: Dose-dependent effect | IC50 [2]: 15.6 µM | Activity [9]: inactive | Activity [10]: Active | Activity [11]: inactive | Activity [12]: inactive | Activity [13]: 68%
